Reference: PubChem BioAssay AID504383 (The Scripps Research Institute Molecular Screening Center, 2011)
Out of some 2,500 compounds screened, about 1,200 (48%) were called active.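 Rule for the calls: active = mean activation above the low control average plus 3 SD, as set in the primary screen (cut at about 12% in these data); inactive = the rest.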 The set was probably picked from earlier hits. The list shows a part of the results.

target: Troponin I, cardiac muscle (Homo sapiens) + Troponin T, cardiac muscle (Homo sapiens) + Troponin C, slow skeletal and cardiac muscles (Homo sapiens) (UniProt P19429+P45379+P63316); assay: calcium sensitizers of cardiac thin filaments – biochemical, IANBD-TnC fluorescence, triplicate, confirmation (AID 504383); settings: IANBD-labeled cardiac RTF, Ca2+ sensitivity fluorescence; at 7.2 µM; active compounds read high; scaled from EC20 to saturating calcium; tested at EC20 calcium, 0.472 mM;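 note: 0% = DMSO at 0.472 mM calcium and 100% = DMSO at 2.9 mM calcium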
Method in brief: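 Material: labelled regulated thin filaments; Reagent: 0.472 mM calcium; Incubation: 15 min compound incubation with filaments at 25 °C; Detection: filament fluorescence intensity; Evaluation: fluorescence increase normalised to calcium controls; Benchmarks: low control EC20 calcium, high control EC100 calcium.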

Question: How did the activation turn out when CS(=O)(=O)N(CC(=O)NCCSCc1ccccc1)c1ccccc1 was run?
Answer: 7.88% (inactive)

Question: With CC(C)(C)C(=O)c1sc2nc(-c3cccs3)cc(C(F)(F)F)c2c1N as the compound, how does the activation read?
Answer: 12.4% (active)

Question: O=S(=O)(Nc1nc2ccccc2nc1NCCO)c1cccc(Cl)c1 was tested. Which activation did it give?
Answer: 233% (active)

Question: With CCC(C)(C)NC(=O)C(c1ccc(F)cc1)N(Cc1ccco1)C(=O)c1cnccn1 (centres undefined) as the compound, how does the activation read?
Answer: 70.6% (active)

Question: With Cc1cc[n+](-c2[nH]c(=O)sc2/C=N/N=C(\[O-])c2ccccc2)cc1C as the compound, how does the activation read?
Answer: 22.1% (active)

Question: Which activation does the source give for Cc1cccc(OCCNc2ccc(C(F)(F)F)cc2[N+](=O)[O-])c1 here?
Answer: 159% (active)

Question: Nc1cccc(N2C(=O)c3cccc4c(N)ccc(c34)C2=O)c1 was tested. Which activation did it give?
Answer: 8.12% (inactive)

Question: For Cc1ccccc1C(=O)NCCCc1ccccc1, which activation is on record?
Answer: 0.23% (inactive)

Question: Which activation does the source give for COc1ccc(-n2c(O)c(/C=N/NS(=O)(=O)c3ccc(C)c([N+](=O)[O-])c3)c3ccccc3c2=O)cc1OC here?
Answer: 3.31% (inactive)

Question: Which activation does the source give for O=C(NCCc1ccc(F)cc1)c1cccc2c1C(=O)c1ccc(N3CCC(Cc4ccccc4)CC3)cc1S2(=O)=O here?
Answer: 107% (active)

Question: COc1cccc(CC(NC(C)=O)C(=O)NC2CCN(c3nc(C)cc(C)c3C#N)CC2)c1OC (centres undefined) was tested. Which activation did it give?
Answer: 34% (active)

Question: With CCOc1ccc(N(C(=O)CNC(=O)c2ccco2)C(C(=O)NC2CCCC2)c2ccncc2)cc1 (centres undefined) as the compound, how does the activation read?
Answer: 9.24% (inactive)

Question: With Cc1ccc[n+](-c2nc3ccccc3nc2[N-]S(=O)(=O)c2ccccc2)c1 as the compound, how does the activation read?
Answer: 55.5% (active)

Question: For CC1CC(C)CN(S(=O)(=O)N2CCCC(C(=O)NC3CCCCC3)C2)C1 (centres undefined), which activation is on record?
Answer: 219% (active)

Question: With Cc1noc(/C=C/c2ccc(-c3ccccc3Cl)o2)c1[N+](=O)[O-] as the compound, how does the activation read?
Answer: -1.31% (inactive)

Question: Which activation does the source give for CCCCCCn1c(=O)[nH]c2nc3cc(N)c(C)cc3nc2c1=O here?
Answer: 158% (active)

Question: For CCOC(=O)NC1(C(F)(F)F)C(=O)NC(C)=C1C(=O)OC (centres undefined), which activation is on record?
Answer: 19.8% (active)

Question: How did the activation turn out when CCOc1ccc2noc3c2c1C(=O)c1ccccc1-3 was run?
Answer: 3.61% (inactive)

Question: Which activation does the source give for COCCCN(C(=O)c1cccnc1SC)c1c(N)n(Cc2ccccc2)c(=O)[nH]c1=O here?
Answer: 48.1% (active)

Question: COc1ccc(NC(=O)CSc2ccc3c4c(cccc24)C(=O)c2ccccc2-3)cc1 was tested. Which activation did it give?
Answer: 19.2% (active)

Question: With COc1ccc(-c2csc(N3CCN(c4cc5c(cc4Cl)nc(-c4ccncc4)n5CCOCCO)CC3)n2)cc1 as the compound, how does the activation read?
Answer: 2.85% (inactive)

Question: O=C(O)c1ccccc1/C=N/NC(=S)NC1CCCCC1 was tested. Which activation did it give?
Answer: 5.68% (inactive)

Question: How did the activation turn out when COCC(=O)NC1CCN(S(=O)(=O)c2cccc(C(C)=O)c2)CC1 was run?
Answer: 14.3% (active)

Question: How did the activation turn out when CC(Oc1ccc(S(=O)(=O)N2CCCC2)cc1[N+](=O)[O-])C(=O)N(C)c1ccccc1 (centres undefined) was run?
Answer: 6.91% (inactive)

Question: Which activation does the source give for Cc1c(C2Nc3ccccc3NC3=C2C(=O)CC(C)(C)C3)cnn1C (centres undefined) here?
Answer: 4.72% (inactive)

Question: CCN(CC)C(=O)Cn1c(C)c(/C=C/c2cc[n+](C)cc2)c2ccccc21 was tested. Which activation did it give?
Answer: 6.95% (inactive)

Question: With O=C(CCN1C(=O)/C(=C/c2ccccc2)SC1=S)NNC(=O)c1cccnc1 as the compound, how does the activation read?
Answer: 6.78% (inactive)

Question: For COc1cc([N+](=O)[O-])ccc1N/C=C/C(=O)c1cccs1, which activation is on record?
Answer: 5.01% (inactive)

Question: CCOc1cc(/C=C(\C#N)c2nc(-c3cccs3)c(NC(C)=O)s2)ccc1O was tested. Which activation did it give?
Answer: 0.64% (inactive)

Question: How did the activation turn out when CN(C)c1ccc(/C=C/c2cc[n+](C)cc2)cc1 was run?
Answer: 28.1% (active)

Question: Which activation does the source give for CN1CCC(N(CCc2ccccc2)C(=O)CCC(=O)O)CC1 here?
Answer: 146% (active)

Question: Which activation does the source give for O=[N+]([O-])c1ccc(N/N=C\c2ccccc2OCc2ccccc2)cc1 here?
Answer: 19.2% (active)

Question: For O=C(COC(=O)C1CCCCC1)Nc1ccc([N+](=O)[O-])cc1, which activation is on record?
Answer: 82.4% (active)

Question: With O=C(C1=C(O)C(=O)N(CCN2CCOCC2)C1c1ccc([N+](=O)[O-])cc1)c1cccs1 (centres undefined) as the compound, how does the activation read?
Answer: 188% (active)

Question: Cc1ccc(S(=O)(=O)c2cccc(S(=O)(=O)N3CCOCC3)c2)cc1S(=O)(=O)N1CCOCC1 was tested. Which activation did it give?
Answer: 20.6% (active)

Question: How did the activation turn out when CCN1CCN(Cc2c(O)ccc3c2O/C(=C\C=C\c2ccccc2)C3=O)CC1 was run?
Answer: 65.3% (active)

Question: Which activation does the source give for C(=N\Nc1nnnn1-c1ccccc1)/c1ccncc1 here?
Answer: 6.05% (inactive)

Question: With Cc1ccccc1-n1c(SCc2c(C)noc2C)nnc1-c1cccnc1 as the compound, how does the activation read?
Answer: 13.8% (active)

Question: With CCOC(=O)c1cc(-c2ccc(F)cc2)n(CCC(=O)NC2CCN(Cc3ccccc3)CC2)c1C as the compound, how does the activation read?
Answer: 10.5% (inactive)

Question: For CN(C)/C=C1\C=C2C(=O)c3ccccc3N2C1=O, which activation is on record?
Answer: 87.3% (active)

Question: Which activation does the source give for COC(=O)C1=C(CSc2nc3c(cc2C#N)CN(C)CC3)OC(N)=C(C#N)C1c1ccc(F)cc1 (centres undefined) here?
Answer: -0.37% (inactive)

Question: For COc1ccc(S(=O)(=O)N2CN(Cc3ccco3)c3nc4ccccc4nc32)cc1, which activation is on record?
Answer: 127% (active)

Question: With COc1ccc(OC)c(S(=O)(=O)N2CCC(C(=O)NCc3ccccn3)CC2)c1 as the compound, how does the activation read?
Answer: 7.51% (inactive)

Question: For COc1ccc(/C(C)=N/N2C(=O)c3ccccc3NC2c2ccc(O)c(OC)c2)cc1 (centres undefined), which activation is on record?
Answer: 9.34% (inactive)

Question: For COc1ccc(-[n+]2c(C)cc(/C=C3\Sc4ccccc4N3C)cc2C)cc1, which activation is on record?
Answer: 249% (active)

Question: With Cc1cc(C(=O)NNC(=S)Nc2ccccc2C)cs1 as the compound, how does the activation read?
Answer: 15.8% (active)

Question: For CCN(CC)c1ccc2cc(S(=O)(=O)c3ccc(C)cc3)c(=O)oc2c1, which activation is on record?
Answer: 32.5% (active)

Question: With O=C(NCCCN1CCOCC1)C(=O)NCc1ccco1 as the compound, how does the activation read?
Answer: 9.34% (inactive)

Question: For O=C1c2cccc3c(N4CCCCC4)ccc(c23)C(=O)N1CCO, which activation is on record?
Answer: 185% (active)

Question: With CC(C)NC(=O)/C(C#N)=C/c1ccc(N(C)C)o1 as the compound, how does the activation read?
Answer: 7.34% (inactive)

Question: How did the activation turn out when COc1ccccc1/C=[N+](\[O-])C1SC(=S)N(C)C1(C)C (centres undefined) was run?
Answer: 8.76% (inactive)

Question: For CCCN(CCC)C(=O)C1c2ccccc2Oc2ccccc21, which activation is on record?
Answer: 16.6% (active)

Question: NC(=O)C1CCN(c2ccc3c(c2)S(=O)(=O)c2ccccc2C3=O)CC1 was tested. Which activation did it give?
Answer: 5.74% (inactive)

Question: How did the activation turn out when COc1cccc(S(=O)(=O)Nc2cccc(C(=O)N3CCCCCC3)c2)c1 was run?
Answer: -0.51% (inactive)

Question: With Cc1cc(C)nc(SCCCNCc2ccc(Br)cc2)n1 as the compound, how does the activation read?
Answer: 9.74% (inactive)

Question: Which activation does the source give for CC1=N/C(=C/c2ccc([N+](=O)[O-])cc2)C(=O)N1c1ccc(Cl)cc1Cl here?
Answer: 6.42% (inactive)

Question: CCn1c(SCC(=O)NNC(=O)c2ccco2)nnc1-c1ccco1 was tested. Which activation did it give?
Answer: -0.46% (inactive)

Question: With CC1(C)CC(=O)C(CC2CCCCC2=O)C(=O)C1 (centres undefined) as the compound, how does the activation read?
Answer: 15.2% (active)

Question: For Cn1cc(/C=C/c2cc[n+](C)cc2)c2cc(F)ccc21, which activation is on record?
Answer: 6.92% (inactive)
